Bioassay records as filed in PubChem BioAssay.
Only some compounds are listed: those with a hit (about 1.6% of all), similar ones and a draw of the others.
PPC-1+TRAIL kill – kills PPC-1 cancer cells in the presence of TRAIL; PPC-1 cells + TRAIL, ATPLite viability luminescence; cell killing (% activity), % at 4 µM or 5 µM; 220,000 tested, 0.41% active; AID 1443;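 active = cell killing above 50% in the first pass at 4 µM, then a duplicate retest at 5 µM averaging 50% or more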;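 note: plate controls were cells with TRAIL plus DMSO for no effect and medium-only wells lacking cells for full effect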
FLuc stim CS – firefly luciferase counter-screen for stimulation assays; P08659; ATPlite luciferase biochemical, luminescence, 10 min; 0 = ATP-free wells, 1 = DMSO control; activation factor at 10 µM; 200,000 tested, under 10 active;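 active = luciferase activation factor, scaled between plate controls, of at least 2 with compound at 10 µM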
Target sequence (P08659 whole entry, looked up): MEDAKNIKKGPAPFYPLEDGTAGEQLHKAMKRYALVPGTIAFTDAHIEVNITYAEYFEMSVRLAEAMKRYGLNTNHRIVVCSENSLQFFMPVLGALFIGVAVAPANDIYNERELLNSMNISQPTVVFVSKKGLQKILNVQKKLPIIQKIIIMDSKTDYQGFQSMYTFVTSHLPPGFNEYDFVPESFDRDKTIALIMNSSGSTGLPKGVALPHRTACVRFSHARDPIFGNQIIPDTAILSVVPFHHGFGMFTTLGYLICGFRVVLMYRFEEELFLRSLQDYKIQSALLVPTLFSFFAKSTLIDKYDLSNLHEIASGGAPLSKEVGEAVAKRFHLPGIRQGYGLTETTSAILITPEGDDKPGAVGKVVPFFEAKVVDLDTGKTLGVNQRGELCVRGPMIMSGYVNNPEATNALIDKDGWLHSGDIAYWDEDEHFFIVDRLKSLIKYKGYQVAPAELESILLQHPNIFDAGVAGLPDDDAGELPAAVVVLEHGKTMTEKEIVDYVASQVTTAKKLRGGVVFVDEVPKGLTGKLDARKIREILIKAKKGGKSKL
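System: cell-free luciferase reagent; medium: PBS as buffer for the ATP substrate; doses: test compounds dosed from 2 mM stocks in 100% DMSO; incubation: 10 min, room temperature; measured by: luminescence from luciferase reaction; read-out: luciferase activation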
C8 TRAIL sens – sensitizes caspase-8 expressing cells to TRAIL; 360,000 tested, 1% active; inhibition (viability loss, TRAIL sensitization), % at 10 µM; AID 624354; NB7+C8 cells + TRAIL, ATPlite viability luminescence;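 active = compounds causing at least 50% loss of cell viability in the single-dose screen, relative to plate controls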
FLuc inhib CS – counter-screen for luciferase assay inhibitors: firefly luciferase inhibition | inhibition, % at 10 µM | ATPLite firefly luciferase biochemical luminescence, 10 min | 200,000 tested, 1.5% active | AID 1006;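 active = inhibition above about 50% when tested at 10 µM, limit read from the data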
Platelet DG rel – platelet dense granule release activity. AID 1663. 300,000 tested, 0.22% active. human platelet-rich plasma, SFLLRN dense granule ATP release, luminescence. inhibition, %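 (compounds screened at 7.5 µM in platelet-rich plasma)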;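 active = mean replicate score, as percent of positive control, at or above 50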
PPC-1 tox – kills PPC-1 cells; shares compounds with PPC-1+TRAIL kill; PPC-1 viability, ATPlite luminescence, overnight; cytotoxicity, % at 5 µM; 1,200 tested, 50% active; AID 1447;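 active = reconfirmed compounds whose average cytotoxicity reaches 50% or more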;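 note: 0% = DMSO-treated cells and 100% = wells holding medium but no cells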
Starred values were filed as active, the others as inactive; ? = inconclusive; . = not tested or not shown.

SMILES	PPC-1+TRAIL kill	FLuc stim CS	C8 TRAIL sens	FLuc inhib CS	Platelet DG rel	PPC-1 tox
Cc1ccnc(NC(=O)COc2ccccc2[N+](=O)[O-])c1	44	0.2	52*	81*	.	52*
CCOc1ccc(-c2ccc(SC)nn2)cc1	91*	0	92*	96*	95*	91*
Clc1ccccc1/C=C/c1nc(-c2ccccn2)no1	71*	.	69*	.	?	67*
Cc1ccc(C(=O)NCC(=O)OCC(=O)Nc2cc(S(=O)(=O)N3CCOCC3)ccc2C)cc1	.	.	1	.	1	.
COCCCNc1ccn2nc(-c3cccc(Cl)c3)cc2n1	.	.	19	.	.	.
CN1CCN(C(=O)c2ccc(COc3ccc(C(C)(C)C)cc3)o2)CC1	22	0.7	11	27	-13	22
O=[N+]([O-])c1ccc(/C=C/c2ccc3ccccc3n2)cc1	64*	0.2	74*	76*	41	61*
CCCNC(=O)C1(C)CCN(C(=O)c2c(F)ccc(C)c2F)C1 (stereo not drawn)	.	.	1	.	.	.
CN(C)c1ccc(/C=C/c2nc3ccccc3s2)cc1	81*	0.1	92*	93*	64*	81*
Cc1ccc(/C=N/Nc2ccc3ccccc3n2)o1	52*	0.1	65*	87*	.	58*
Cc1ccnc(NC(=O)Nc2ccc3c(c2)OCO3)c1	36	0.4	55*	58*	7	41
O=[N+]([O-])c1ccc(Sc2cccc[n+]2[O-])c2nonc12	34	.	19	.	20	31
Cn1nnc(NC(=O)c2ccc(C(C)(C)C)cc2)n1	54*	0.2	55*	80*	0	53*
COc1cc(CNc2ncnc3c2ncn3[C@H]2CN(CCN3CCOCC3)C[C@@H](CO)O2)cc(OC)c1OC	.	.	-3	.	.	.
N#Cc1cnn2c(N)c(-c3ccc(Cl)cc3)cnc12	4	1	3	-2	2	.
CCOc1ccc(-c2cc(C(=O)N3CCN(C)CC3)c3ccccc3n2)cc1	72*	0.2	75*	83*	6	67*
CCCCOc1ccc(-c2nc(SCC(N)=O)n[nH]2)cc1	7	0.9	16	10	8	.
COc1ccc(-c2nc3ccccc3s2)cc1	60*	0.1	84*	92*	.	61*
C(=N\Nc1ccc2ccccc2n1)/c1ccc2c(c1)OCCO2	71*	0.1	81*	93*	45	75*
COC(=O)C1(C(=O)OC)C[C@H](c2ccc(OC)cc2)N(Cc2ccccc2OC)[C@@H]1c1cccs1	.	.	15	.	.	.
O=C(Nc1ccc2c(c1)nc1n2CCSC1)c1ccccc1	57*	0.2	62*	80*	13	49
O=C1c2ccccc2C(=O)C1c1ccnc2ccccc12	86*	0.1	90*	91*	7	87*
CC(=O)N[C@@H]1C=C[C@@H](CC(=O)NCc2ccc(Cl)cc2)O[C@@H]1CO	.	.	-25	.	.	.
COc1ccc(C=C2C(=O)OC(C)(C)OC2=O)cc1OC	9	.	7	.	2	.
Cc1ccc(C(=O)O/N=C/c2c(N3CCOCC3)n(C)c3ccccc23)cc1	40	1	-3	-2	3	19
SMILES	PPC-1+TRAIL kill	FLuc stim CS	C8 TRAIL sens	FLuc inhib CS	Platelet DG rel	PPC-1 tox
CC1(C(=O)Nc2cccc(OC(F)(F)F)c2)Cc2c(-c3ccc4c(c3)OCO4)ccnc2O1 (stereo not drawn)	.	.	8	.	.	.
CC(C)=NNc1cnnc2ccc([N+](=O)[O-])cc12	.	.	-17	.	.	.
CCOC1=C2CN(S(=O)(=O)c3ccc(C)cc3)CC[C@@H]2N(S(=O)(=O)c2ccc(C)cc2)[C@H](c2ccccc2)C1	.	.	15	.	.	.
CCc1ccc(-c2cc(N)n(-c3ccccc3)n2)cc1	43	0.2	46	82*	9	44
Cc1ccc2nc(-c3sc4nc(C)ccc4c3N)[nH]c2c1	32	0.4	54*	62*	0	24
O=C(NC1CCCC1)C(c1ccco1)N1CCC(O)(c2ccc(Cl)cc2)CC1 (stereo not drawn)	.	.	-9	.	.	.
Cc1ccc(C(=O)Nc2cc3ccccc3oc2=O)cc1	72*	0.1	82*	87*	50*	72*
O=C(NCCc1c[nH]c2ccccc12)OC1CC2CC1[C@H]1CCCCN1C2=O (stereo partly drawn)	.	.	-9	.	.	.
Cc1ccc(S(=O)(=O)Nc2cccc3ncccc23)s1	20	1.1	27	-5	.	30
COc1ccc(NC(=O)Nc2ccc3[nH]ccc3c2)cc1	.	.	21	.	16	.
O=C(CSc1nnc(-c2ccccc2)o1)Nc1ccccc1F	45	1	59*	-1	5	51*
